Data on 30 molecules can be found in ChEMBL document CHEMBL1147175, “Synthesis of dioxane-based antiviral agents and evaluation of their biological activities as inhibitors of Sindbis virus replication” (Bioorg Med Chem, 2007).

The nature of data set [1]: Cytotoxicity against BHK cells by XTT assay. It is filed as cell-based, Mesocricetus auratus. The settings on record: hamster. A digest of the protocol: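 Uninfected BHK cells were treated with a range of compound concentrations. Viability was read with an XTT colorimetric kit, where mitochondrial dehydrogenases form a coloured product read at 450 nm.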
(In general: Formazan colour is commonly taken as a measure of viable cells.)

In data set [2] the test system is Sindbis virus. Description: Antiviral activity against Sindbis virus replication in BHK cells after 12 hrs by luciferase assay. It is filed as functional, organism-based. The procedure, abridged: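 BHK cells grown to confluency were infected with luciferase-reporter Sindbis virus (SIN-IRES-Luc) at MOI below 1. Medium containing compound below cytotoxic concentrations was then added, and cells were incubated 12 h at 37 °C. Luciferase was measured in cell extracts by luminometer. EC50 is the concentration giving a 50% reduction in virus production.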

Data set [3] in a line: Therapeutic index, ratio of EC50 for Sindbis virus to CC50 for BHK cells. It is filed as cell-based. The settings on record: hamster, read-out: TI. A digest of the protocol:
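Therapeutic index was calculated as the […] (XTT viability of uninfected BHK cells).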

In data set [4] the test system is Sindbis virus. Description: Antiviral activity against Sindbis virus replication in BHK cells at 10^-3 mM after 12 hrs by luciferase assay.
The subject of data set [5] is Sindbis virus. As to the kind of experiment: Antiviral activity against Sindbis virus replication in BHK cells after 12 hrs by luciferase assay.
[6] abbreviates: in the assay text read “luciferase assay” for “XTT assay”.

pEC50: −log10 of the molar value. The source made the active and inactive calls. The calls are words filed in the database; no cut-off is given here.

In general, CC50 refers to the concentration that lowers cell viability or growth by half. Broadly, the pEC50 is −log10 of the EC50, conventionally taken in molar units. Low readings indicate a high EC50, high ones a low EC50. In the case of `O=CC[C@H]1COCCO1`, the CC50 in data set [1] is above 5 mM. This molecule showed a pEC50 with Sindbis virus [2] of 3.34.

Molecule `ICC[C@@H]1COCCO1` had a half-maximal cytotoxic concentration (CC50) in data set [1] above 1 mM. The same molecule gave a negative-log EC50 (pEC50) in the data set with Sindbis virus [2] (setting [6]) of 3.60.

For `OC[C@@H]1COCCO1`, the CC50 in data set [1] is above 1 mM. In the data set with Sindbis virus [2] (setting [6]), this molecule gave a pEC50 of 5.47. Also, the selectivity ratio in data set [3] was above 294.

In data set [1], `OCCC[C@@H]1COCCO1` showed a CC50 above 1 mM. Also, the result in the data set with Sindbis virus [4] was inactive.

Molecule `C(CC[C@@H]1COCCO1)CC[C@@H]1COCCO1` gave a CC50 in data set [1] above 1 mM. In the data set with Sindbis virus [2] (setting [6]), this molecule gave a negative-log EC50 (pEC50) of 2.82.

On to `ClCCOC[C@H]1CO1`, for which, in data set [1], the CC50 is above 1 mM. This molecule showed a pEC50 in the data set with Sindbis virus [2] (setting [6]) of 3.00.

Turning to `c1ccc(CCCC[C@@H]2COCCO2)cc1`, the cytotoxic concentration (CC50) in data set [1] is above 1 mM. Further, the outcome with Sindbis virus [4] was inactive.

For `C(C[C@@H]1COCCO1)C[C@@H]1COCCO1`, the 50% cytotoxic concentration (CC50) in data set [1] is above 1 mM. The same molecule showed a pEC50 in the data set with Sindbis virus [2] (setting [6]) of 4.85. The selectivity ratio in data set [3] is above 71.

The molecule `OC(CC[C@@H]1COCCO1)C[C@@H]1COCCO1` (stereo not given in full) yielded a CC50 in data set [1] above 1 mM. Besides, in the data set on Sindbis virus [4], the result was inactive.

Molecule `CON=C(C[C@@H]1COCCO1)C[C@@H]1COCCO1` returned a half-maximal cytotoxic concentration (CC50) in data set [1] above 1 mM. In addition, the result with Sindbis virus [4] was inactive.

As for `OC[C@H]1COCCO1`, in data set [1], the 50% cytotoxic concentration (CC50) is above 5 mM. In the data set with Sindbis virus [2] (setting [6]), the negative-log EC50 (pEC50) was 2.82.

On to `OCC[C@@H]1COCCO1`, for which the 50% cytotoxic concentration (CC50) in data set [1] was above 1 mM. Further, the pEC50 with Sindbis virus [2] (setting [6]) is 2.85.

Molecule `OCC[C@H]1COCCO1` gave a CC50 in data set [1] above 1 mM. For the same molecule, the outcome in the data set with Sindbis virus [4] was inactive.

In turn, `C1CSC(C[C@H]2COCCO2)(C[C@@H]2COCCO2)SC1` yielded a CC50 in data set [1] above 1 mM. In the data set with Sindbis virus [2] (setting [6]), this molecule gave a pEC50 of 4.54.

In the case of `OC(C[C@@H]1COCCO1)C[C@@H]1COCCO1`, in data set [1], the half-maximal cytotoxic concentration (CC50) is above 1 mM. The same molecule gave a negative logarithm of the EC50 (pEC50) in the data set with Sindbis virus [2] (setting [6]) of 3.17.

As to `C1CSC(C[C@H]2COCCO2)SC1`, the 50% cytotoxic concentration (CC50) in data set [1] was above 1 mM. In addition, in the data set on Sindbis virus [2] (setting [6]), the pEC50 is 3.00.

Regarding `O=C(CCC[C@@H]1COCCO1)C[C@@H]1COCCO1`, the result in the data set with Sindbis virus [4] was inactive.

`C(CC[C@@H]1COCCO1)C[C@@H]1COCCO1` had a CC50 in data set [1] above 1 mM. Besides, the pEC50 in the data set on Sindbis virus [2] (setting [6]) was 2.82.

In data set [1], `C1CSC(C[C@H]2COCCO2)(C[C@H]2COCCO2)SC1` yielded a CC50 above 1 mM. Besides, the outcome in the data set with Sindbis virus [4] was inactive.

`O=C(C[C@@H]1COCCO1)C[C@@H]1COCCO1` came in with a CC50 in data set [1] above 1 mM. The result with Sindbis virus [4] was inactive.

The molecule `COc1ccc(CCN(C)CCC[C@](C#N)(c2ccc(OC)c(OC)c2)C(C)C)cc1OC` had a negative logarithm of the EC50 (pEC50) with Sindbis virus [2] (setting [6]) of 2.89.

On to `C(C[C@H]1COCCO1)C[C@H]1COCCO1`, for which the 50% cytotoxic concentration (CC50) in data set [1] is above 1 mM. Also, in the data set with Sindbis virus [4], the result was inactive.

On to `ON=C(C[C@@H]1COCCO1)C[C@@H]1COCCO1`, for which the CC50 in data set [1] was above 1 mM. The outcome in the data set with Sindbis virus [4] was inactive.

For `C(C[C@@H]1COCCO1)C[C@H]1COCCO1` (mixture of isomers), in data set [1], the CC50 is above 1 mM. Besides, in the data set with Sindbis virus [4], the outcome was inactive.

As to `O=C(CC[C@@H]1COCCO1)C[C@@H]1COCCO1`, the CC50 in data set [1] was above 1 mM. The outcome in the data set with Sindbis virus [4] was inactive.

Turning to `ClCCOC[C@@H]1CO1`, the CC50 in data set [1] is above 5 mM. The pEC50 in the data set on Sindbis virus [5] is 3.00.

In turn, `C1CSC(CC[C@@H]2COCCO2)SC1` returned a CC50 in data set [1] above 1 mM. For the same molecule, in the data set with Sindbis virus [4], the outcome was inactive.

Consider `C1CSC(CC[C@@H]2COCCO2)(C[C@@H]2COCCO2)SC1`, for which the cytotoxic concentration (CC50) in data set [1] was above 1 mM. Besides, the outcome in the data set with Sindbis virus [4] was inactive.

On to `CN(C)CCCN1c2ccccc2Sc2ccc(Cl)cc21` [CHLORPROMAZINE], for which, in data set [1], the midpoint of cytotoxicity, the CC50, lay at 0.1 mM. This molecule had a pEC50 in the data set on Sindbis virus [2] (setting [6]) of 5.09.

Molecule `CC(O)[C@H]1COCCO1` (stereo not given in full) had a CC50 in data set [1] of 1 mM. Also, in the data set with Sindbis virus [2] (setting [6]), the negative-log EC50 (pEC50) is 4.00.
